In ChEMBL document CHEMBL1156334, “New Angiopep-modified doxorubicin (ANG1007) and etoposide (ANG1009) chemotherapeutics with increased brain penetration” (J Med Chem, 2010):

How the values were obtained:
[1] = Cytotoxicity against human U87MG cells after 48 hrs by [3H]thymidine incorporation assay; type: functional, cell-based, U-87MG ATCC; conditions: U-87 MG
Summary of the method: (§1)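 Tumor cells were seeded at 5000 per well and exposed to increasing drug concentrations for 48 h. The medium was then aspirated and cells pulse-labeled for 2 h at 37 °C in fresh medium with 2 μCi/mL [methyl-3H]thymidine. Cells were harvested and tritium was counted by scintillation. Incorporation was plotted against concentration to estimate IC50.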

SK-HEP1 = experiment: Cytotoxicity against human SKHEP1 cells after 48 hrs by [3H]thymidine incorporation assay; type: functional, cell-based; summary of the method: as §1
NCI-H460 = experiment: Cytotoxicity against human NCI-H460 cells after 48 hrs by [3H]thymidine incorporation assay; type: functional, cell-based; summary of the method: as §1
[2] = Cell cycle arrest in human U87MG cells assessed as accumulation at G0/G1 phase at 1 uM after 24 hrs by flow cytometry; type: functional, cell-based; conditions: U-87MG ATCC
Summary of the method: (§2)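 Exponentially growing U87 MG cells in flasks were treated with drug or left untreated as controls. Cells were trypsinized, washed twice in PBS, fixed in 70% ice-cold ethanol, and stained with 50 μg/mL propidium iodide plus 0.5 mg/mL RNase in 10 mM Tris, 5 mM MgCl2. DNA content was measured by flow cytometry and given as % of cells per phase, from one representative of three experiments.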

[3] = Cell cycle arrest in human U87MG cells assessed as accumulation at S phase at 1 uM after 24 hrs by flow cytometry; type: functional, cell-based; conditions: U-87MG ATCC; summary of the method: as §2
[4] = Cell cycle arrest in human U87MG cells assessed as accumulation at G2/M phase at 1 uM after 24 hrs by flow cytometry; type: functional, cell-based; conditions: U-87MG ATCC; summary of the method: as §2
Brain = experiment: Drug uptake in perfused mouse brain assessed as blood-brain transfer coefficient; type: ADME, tissue-based; conditions: in vivo
Summary of the method: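 In situ brain perfusion was done in adult male CD-1 mice. Radiolabeled drug in Krebs/bicarbonate buffer (gassed 95% O2/5% CO2, pH 7.4, 37 °C) was infused into the carotid artery for 0.5, 1, 2 or 4 min, then washed out tracer-free for 60 s. Brain homogenate radioactivity was counted (γ or liquid scintillation) and expressed as apparent Vd. Vd versus time was fitted by least-squares regression.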

[5] = Cell cycle arrest in human U87MG cells assessed as accumulation at G0/G1 phase at 33 nM after 24 hrs by flow cytometry; type: functional, cell-based; conditions: U-87MG ATCC; summary of the method: as §2
[6] = Cell cycle arrest in human U87MG cells assessed as accumulation at S phase at 33 nM after 24 hrs by flow cytometry; type: functional, cell-based; conditions: U-87MG ATCC; summary of the method: as §2
[7] = Cell cycle arrest in human U87MG cells assessed as accumulation at G2/M phase at 33 nM after 24 hrs by flow cytometry; type: functional, cell-based; conditions: U-87MG ATCC; summary of the method: as §2
[8] = Cell cycle arrest in human U87MG cells assessed as accumulation at G0/G1 phase at 100 nM after 24 hrs by flow cytometry; type: functional, cell-based; conditions: U-87MG ATCC; summary of the method: as §2
[9] = Cell cycle arrest in human U87MG cells assessed as accumulation at S phase at 100 nM after 24 hrs by flow cytometry; type: functional, cell-based; conditions: U-87MG ATCC; summary of the method: as §2
[10] = Cell cycle arrest in human U87MG cells assessed as accumulation at G2/M phase at 100 nM after 24 hrs by flow cytometry; type: functional, cell-based; conditions: U-87MG ATCC; summary of the method: as §2
[11] = Cell cycle arrest in human U87MG cells assessed as accumulation at G0/G1 phase at 3 uM after 24 hrs by flow cytometry; type: functional, cell-based; conditions: U-87MG ATCC; summary of the method: as §2
[12] = Cell cycle arrest in human U87MG cells assessed as accumulation at S phase at 3 uM after 24 hrs by flow cytometry; type: functional, cell-based; conditions: U-87MG ATCC; summary of the method: as §2
[13] = Cell cycle arrest in human U87MG cells assessed as accumulation at G2/M phase at 3 uM after 24 hrs by flow cytometry; type: functional, cell-based; conditions: U-87MG ATCC; summary of the method: as §2

| SMILES | IC50 [1] | IC50 (SK-HEP1) | IC50 (NCI-H460) | Activity [2] | Activity [3] | Activity [4] | Kin (Brain) | Activity [5] | Activity [6] | Activity [7] | Activity [8] | Activity [9] | Activity [10] | Activity [11] | Activity [12] | Activity [13] |
| --- | --- | --- | --- | --- | --- | --- | --- | --- | --- | --- | --- | --- | --- | --- | --- | --- |
| COc1cc([C@@H]2c3cc4c(cc3[C@@H](O[C@@H]3O[C@@H]5CO[C@@H](C)O[C@H]5[C@H](O)[C@H]3OC(=O)CCCC(=O)NCCCC[C@H](NC(=O)CNC(=O)[C@H](CCCNC(=N)N)NC(=O)[C@H](CO)NC(=O)CNC(=O)CNC(=O)[C@H](Cc3ccc(O)cc3)NC(=O)[C@H](Cc3ccccc3)NC(=O)[C@H](Cc3ccccc3)NC(=O)[C@@H](NC(=O)CCCC(=O)O[C@H]3[C@H](O[C@@H]5c6cc7c(cc6[C@@H](c6cc(OC)c(OC(=O)CN(C)C)c(OC)c6)[C@H]6C(=O)OC[C@@H]65)OCO7)O[C@@H]5CO[C@@H](C)O[C@H]5[C@@H]3O)C(C)O)C(=O)N[C@@H](CCCNC(=N)N)C(=O)N[C@@H](CC(N)=O)C(=O)N[C@@H](CC(N)=O)C(=O)N[C@@H](Cc3ccccc3)C(=O)N[C@@H](CCCCNC(=O)CCCC(=O)O[C@H]3[C@H](O[C@@H]5c6cc7c(cc6[C@@H](c6cc(OC)c(OC(=O)CN(C)C)c(OC)c6)[C@H]6C(=O)OC[C@@H]65)OCO7)O[C@@H]5CO[C@@H](C)O[C@H]5[C@@H]3O)C(=O)N[C@H](C(=O)N[C@@H](CCC(=O)O)C(=O)N[C@@H](CCC(=O)O)C(=O)N[C@@H](Cc3ccc(O)cc3)C(=O)O)[C@@H](C)O)[C@H]3COC(=O)[C@H]23)OCO4)cc(OC)c1OC(=O)CN(C)C (some centres undefined) | 330 nM | 48 nM | 148 nM | 25.7% | 3.3% | 70.8% | 22 10^-4ml/g/s | – | – | – | – | – | – | – | – | – |
| COc1cccc2c1C(=O)c1c(O)c3c(c(O)c1C2=O)C[C@@](O)(C(=O)COC(=O)CCC(=O)NCCCC[C@H](NC(=O)CNC(=O)[C@H](CCCNC(=N)N)NC(=O)[C@H](CO)NC(=O)CNC(=O)CNC(=O)[C@H](Cc1ccc(O)cc1)NC(=O)[C@H](Cc1ccccc1)NC(=O)[C@H](Cc1ccccc1)NC(=O)[C@@H](NC(=O)CCC(=O)OCC(=O)[C@]1(O)Cc2c(O)c4c(c(O)c2[C@@H](O[C@H]2C[C@H](N)[C@H](O)[C@H](C)O2)C1)C(=O)c1c(OC)cccc1C4=O)C(C)O)C(=O)N[C@@H](CCCNC(=N)N)C(=O)N[C@@H](CC(N)=O)C(=O)N[C@@H](CC(N)=O)C(=O)N[C@@H](Cc1ccccc1)C(=O)N[C@@H](CCCCNC(=O)CCC(=O)OCC(=O)[C@]1(O)Cc2c(O)c4c(c(O)c2[C@@H](O[C@H]2C[C@H](N)[C@H](O)[C@H](C)O2)C1)C(=O)c1c(OC)cccc1C4=O)C(=O)N[C@H](C(=O)N[C@@H](CCC(=O)O)C(=O)N[C@@H](CCC(=O)O)C(=O)N[C@@H](Cc1ccc(O)cc1)C(=O)O)[C@@H](C)O)C[C@@H]3O[C@H]1C[C@H](N)[C@H](O)[C@H](C)O1 (some centres undefined) | 6 nM | 4.6 nM | 7.3 nM | – | – | – | 31 10^-4ml/g/s | 32.3% | 10.1% | 57.3% | – | – | – | – | – | – |
| COc1cccc2c1C(=O)c1c(O)c3c(c(O)c1C2=O)C[C@@](O)(C(=O)CO)C[C@@H]3O[C@H]1C[C@H](N)[C@H](O)[C@H](C)O1 [DOXORUBICIN] | 18 nM | 10 nM | 11 nM | – | – | – | 2.5 10^-4ml/g/s | – | – | – | 30.8% | 8.9% | 59.9% | – | – | – |
| COc1cc([C@@H]2c3cc4c(cc3[C@@H](O[C@@H]3O[C@@H]5CO[C@@H](C)O[C@H]5[C@H](O)[C@H]3O)[C@H]3COC(=O)[C@H]23)OCO4)cc(OC)c1O [ETOPOSIDE] | 145 nM | 62 nM | 90 nM | – | – | – | 0.9 10^-4ml/g/s | – | – | – | – | – | – | 8.9% | 4.2% | 87% |
| CC(=O)O[C@H]1C(=O)[C@@]2(C)[C@H]([C@H](OC(=O)c3ccccc3)[C@]3(O)C[C@H](OC(=O)[C@H](O)[C@@H](NC(=O)c4ccccc4)c4ccccc4)C(C)=C1C3(C)C)[C@]1(OC(C)=O)CO[C@@H]1C[C@@H]2O [PACLITAXEL] | – | – | – | – | – | – | 6.9 10^-4ml/g/s | – | – | – | – | – | – | – | – | – |
